According to ChEMBL document CHEMBL1148725, “2,2,2-Trichloro-N-({2-[2-(dimethylamino)ethyl]-1,3-dioxo-2,3-dihydro-1H-benzo[de]isoquinolin- 5-yl}carbamoyl)acetamide (UNBS3157), a novel nonhematotoxic naphthalimide derivative with potent antitumor activity” (J Med Chem, 2007):
Activity calls are given as the source filed them. The calls are words filed in the database; no cut-off is given here.

Assays:
[1] = test system: MCF7; experiment: Antiproliferative activity against MCF7 cells after 72 hrs by MTT assay; assay type: functional, cell-based, Homo sapiens
Summary of the method: (§1)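 Cells cultured with each compound for three days; growth then read by the MTT colorimetric assay and reported as IC50 (µM).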

[2] = test system: L1210; experiment: Antitumor activity in L1210 cells xenografted B6D2F1 mouse at 10 mg/kg, ip relative to control; assay type: functional; conditions: route intraperitoneal
Summary of the method: (§2)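 Mice grafted with L1210 leukaemia cells on day 0, then dosed i.p. four times weekly on days 1-4 and 8-11. Five mice per group. Outcome is %T/C, the median survival of treated over control. Kruskal-Wallis test followed by Dunn comparisons against control.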

[3] = test system: LoVo; experiment: Antiproliferative activity against LoVo cells after 72 hrs by MTT assay; assay type: functional, cell-based, Homo sapiens; summary of the method: as §1
[4] = test system: HCT-15; experiment: Antiproliferative activity against HCT15 cells after 72 hrs by MTT assay; assay type: functional, cell-based, Homo sapiens; summary of the method: as §1
[5] = Antiproliferative activity against U373MG cells after 72 hrs by MTT assay; assay type: functional, cell-based, Homo sapiens, U-373MG ATCC; summary of the method: as §1
[6] = Antiproliferative activity against Hs683 cells after 72 hrs by MTT assay; assay type: functional, cell-based, Homo sapiens, Hs 683; summary of the method: as §1
[7] = Toxicity in ip dosed B6D2F1 mouse; assay type: organism-based; conditions: in vivo
Summary of the method: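 Acute MTD was set by a single i.p. dose to groups of three healthy female B6D2F1 mice, at 2.5, 5, 10, 20, 40, 80 and 160 mg/kg. The MTD is the dose just below the lowest dose that killed at least one mouse.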

[8] = test system: A549; experiment: Antiproliferative activity against A549 cells after 72 hrs by MTT assay; assay type: functional, cell-based, Homo sapiens; summary of the method: as §1
[9] = test system: L1210; experiment: Antitumor activity in L1210 cells xenografted B6D2F1 mouse at 40 mg/kg, ip relative to control; assay type: functional; conditions: route intraperitoneal; summary of the method: as §2
[10] = test system: L1210; experiment: Antitumor activity in L1210 cells xenografted B6D2F1 mouse at 20 mg/kg, ip relative to control; assay type: functional; conditions: route intraperitoneal; summary of the method: as §2
[11] = test system: L1210; experiment: Antitumor activity in L1210 cells xenografted B6D2F1 mouse at 80 mg/kg, ip relative to control; assay type: functional; conditions: route intraperitoneal; summary of the method: as §2
[12] = biological target: T1, DNA topoisomerase 1 (Homo sapiens) (UniProt P11387); experiment: Inhibition of human topoisomerase 1 by DNA unwinding test
T1 sequence (whole entry): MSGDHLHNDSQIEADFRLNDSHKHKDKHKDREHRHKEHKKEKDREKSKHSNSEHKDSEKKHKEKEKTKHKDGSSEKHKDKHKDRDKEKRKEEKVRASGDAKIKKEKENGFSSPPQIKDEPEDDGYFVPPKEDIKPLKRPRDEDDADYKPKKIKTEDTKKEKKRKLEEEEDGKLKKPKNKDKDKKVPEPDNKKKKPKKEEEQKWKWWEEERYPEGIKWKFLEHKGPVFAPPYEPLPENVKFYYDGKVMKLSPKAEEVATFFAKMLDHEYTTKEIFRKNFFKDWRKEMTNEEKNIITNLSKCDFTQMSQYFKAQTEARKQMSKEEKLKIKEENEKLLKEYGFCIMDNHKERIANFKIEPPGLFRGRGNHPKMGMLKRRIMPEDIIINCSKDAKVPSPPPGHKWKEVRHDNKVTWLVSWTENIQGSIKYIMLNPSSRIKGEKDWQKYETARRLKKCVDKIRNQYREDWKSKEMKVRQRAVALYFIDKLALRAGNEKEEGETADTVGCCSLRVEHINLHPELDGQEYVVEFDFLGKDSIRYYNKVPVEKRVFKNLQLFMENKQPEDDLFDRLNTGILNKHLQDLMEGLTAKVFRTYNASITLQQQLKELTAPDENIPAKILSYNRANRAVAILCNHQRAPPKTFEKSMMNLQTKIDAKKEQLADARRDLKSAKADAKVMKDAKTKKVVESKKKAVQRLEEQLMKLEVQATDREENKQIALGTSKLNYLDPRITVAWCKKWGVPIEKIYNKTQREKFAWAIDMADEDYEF
Summary of the method: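 DNA unwinding assay: relaxed pBR322 plasmid converted to supercoiled form in presence of topoisomerase I; compounds at final 4–32 µM (one up to 15–55 µM); ethidium bromide-stained agarose gels; UC50 taken as concentration shifting relaxed band to midpoint between supercoiled and relaxed states.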

[13] = organism: Homo sapiens; experiment: Inhibition of human topoisomerase 2 at 50 uM by plasmid linearization assay
[14] = test system: MCF7; experiment: Induction of apoptosis in human MCF7 cells assessed as p53 activation; assay type: functional, cell-based
Summary of the method: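 MCF-7 cells treated and p53 activation assessed by immunoblotting, with tubulin as loading control. Adriamycin (2.5 µM, 24 h) served as positive control.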

[15] = biological target: DNA topoisomerase 2-alpha (Homo sapiens) (UniProt P11388); experiment: Inhibition of human topoisomerase 2-mediated kinetoplast DNA […] at 50 uM
Summary of the method: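 Topoisomerase II strand-passage activity by kDNA decatenation; compounds at 50 µM; catenated networks stay in wells, decatenated kDNA enters ethidium bromide-stained agarose gel; no-enzyme and no-drug reactions as controls.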

Sequence of DNA topoisomerase 2-alpha (Homo sapiens) (P11388 whole entry): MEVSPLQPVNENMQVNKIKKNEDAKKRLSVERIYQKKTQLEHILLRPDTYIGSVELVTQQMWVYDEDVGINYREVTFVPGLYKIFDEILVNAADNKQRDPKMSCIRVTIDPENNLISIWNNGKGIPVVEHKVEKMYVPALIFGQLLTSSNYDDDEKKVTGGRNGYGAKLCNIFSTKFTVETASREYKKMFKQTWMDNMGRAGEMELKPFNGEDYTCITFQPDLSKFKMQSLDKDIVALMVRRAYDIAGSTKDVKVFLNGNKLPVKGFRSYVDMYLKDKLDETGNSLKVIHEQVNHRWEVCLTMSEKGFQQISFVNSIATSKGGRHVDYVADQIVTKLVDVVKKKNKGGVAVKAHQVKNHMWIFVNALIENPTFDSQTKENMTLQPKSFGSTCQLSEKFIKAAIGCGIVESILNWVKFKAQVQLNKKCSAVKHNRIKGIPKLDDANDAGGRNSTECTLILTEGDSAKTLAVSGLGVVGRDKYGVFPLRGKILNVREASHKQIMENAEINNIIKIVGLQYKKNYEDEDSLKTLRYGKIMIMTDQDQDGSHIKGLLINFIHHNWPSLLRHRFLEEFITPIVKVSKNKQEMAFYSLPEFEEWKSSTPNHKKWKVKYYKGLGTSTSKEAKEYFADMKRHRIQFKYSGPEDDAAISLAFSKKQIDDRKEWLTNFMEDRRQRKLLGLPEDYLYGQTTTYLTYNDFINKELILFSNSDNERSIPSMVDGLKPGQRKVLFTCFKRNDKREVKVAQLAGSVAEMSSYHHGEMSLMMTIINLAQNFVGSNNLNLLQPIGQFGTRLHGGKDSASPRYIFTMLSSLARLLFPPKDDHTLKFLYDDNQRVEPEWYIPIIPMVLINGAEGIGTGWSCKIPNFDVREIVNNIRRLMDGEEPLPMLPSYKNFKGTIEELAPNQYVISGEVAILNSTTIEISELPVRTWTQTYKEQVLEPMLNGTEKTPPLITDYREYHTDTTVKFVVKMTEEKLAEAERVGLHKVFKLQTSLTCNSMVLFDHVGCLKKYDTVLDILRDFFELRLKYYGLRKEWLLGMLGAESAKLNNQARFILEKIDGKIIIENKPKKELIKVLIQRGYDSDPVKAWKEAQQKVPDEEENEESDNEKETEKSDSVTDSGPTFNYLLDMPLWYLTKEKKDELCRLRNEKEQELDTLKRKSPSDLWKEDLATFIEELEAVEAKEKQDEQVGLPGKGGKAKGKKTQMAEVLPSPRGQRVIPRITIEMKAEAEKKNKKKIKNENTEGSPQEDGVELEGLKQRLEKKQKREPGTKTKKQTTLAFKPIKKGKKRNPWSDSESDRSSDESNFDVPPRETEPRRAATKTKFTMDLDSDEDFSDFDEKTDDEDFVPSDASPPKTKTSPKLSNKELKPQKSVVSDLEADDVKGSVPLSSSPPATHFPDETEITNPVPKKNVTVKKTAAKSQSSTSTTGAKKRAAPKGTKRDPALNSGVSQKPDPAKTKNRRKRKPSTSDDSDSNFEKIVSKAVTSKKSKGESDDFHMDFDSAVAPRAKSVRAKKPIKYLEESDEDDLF

Structure (SMILES) | IC50 ([1]; Homo sapiens, MCF7, 72 h) [µM] | IC50 ([3]; Homo sapiens, LoVo, 72 h) [µM] | IC50 ([4]; Homo sapiens, HCT-15, 72 h) [µM] | IC50 ([5]; Homo sapiens, U373 MG, 72 h) [µM] | IC50 ([6]; Homo sapiens, Hs 683, 72 h) [µM] | MTD [7] [mg/kg] | IC50 ([8]; Homo sapiens, A549, 72 h) [µM] | further results
COc1ccc(CC(=O)Nc2cc3c4c(cccc4c2)C(=O)N(CCN(C)C)C3=O)cc1 | 2.2 | 1.3 | 2.8 | 2.7 | 4.2 | 10 | 3.2 | Activity [2]: 107%
CN(C)CCN1C(=O)c2cccc3cc(/N=C\c4cc(O)ccc4O)cc(c23)C1=O.Cl | 6.3 |  |  | 4.7 |  | 40 |  | IC50 ([3]; lovo): 3.7 µM; Activity [9]: 210%; IC50 ([4]; hct-15): 4.3 µM; IC50 ([6]; hs 683): 4.9 µM; IC50 ([8]; a549): 3.9 µM
CN(C)CCN1C(=O)c2cccc3cc(NC(=O)c4ccccc4)cc(c23)C1=O | > 10 | 3.7 | 8.4 | 6 | 5.6 | 40 | 8.5 | Activity [10]: 167%
CN(C)CCN1C(=O)c2cccc3cc(NCc4ccccc4O[C@H]4O[C@H](CO)[C@@H](O)[C@H](O)[C@H]4O)cc(c23)C1=O.Cl | > 10 | > 10 | > 10 | > 10 | > 10 | > 80 | > 10 | Activity [9]: 129%
CN(C)CCN1C(=O)c2cccc3cc(NC(=O)Cc4ccc(Cl)cc4)cc(c23)C1=O | 4.8 | 4.8 | 5.5 | 5.8 | 7 | 20 | 4.7 | Activity [2]: 200%
CN(C)CCN1C(=O)c2cccc3cc(NC(=O)NC(=O)CCl)cc(c23)C1=O | 4.9 | 2.9 | 4.5 | 3.3 | 3 | 20 | 4.1 | Activity [10]: 147%
CN(C)CCN1C(=O)c2cccc3cc(NC(=O)NC(=O)c4ccccc4)cc(c23)C1=O | 3.6 | 2.1 | 3.4 | 3.4 | 3 | 40 | 2 | Activity [9]: 140%
CCOC(=O)NC(=O)Nc1cc2c3c(cccc3c1)C(=O)N(CCN(C)C)C2=O | 6.3 | 7.7 | 4.4 | 4.1 | 3.6 | 80 | 4.9 | Activity [9]: 207%
CCOC(=O)CC(=O)Nc1cc2c3c(cccc3c1)C(=O)N(CCN(C)C)C2=O | > 10 | > 10 | > 10 | > 10 | > 10 | > 80 | > 10 | Activity [2]: 129%
CN(C)CCN1C(=O)c2cccc3cc(NC(=O)C(Cl)(Cl)Cl)cc(c23)C1=O | > 10 | 6.4 | > 10 | 8.9 | > 10 | > 80 | 10 | Activity [10]: 150%
CN(C)CCN1C(=O)c2cccc3cc(NC(=O)NCCCl)cc(c23)C1=O | 3.9 | 1.8 | 5.6 | 1 | 4.6 | > 80 | 3 | Activity [10]: 156%
CN(C)CCN1C(=O)c2cccc3cc(NC(=O)Nc4cc5c6c(cccc6c4)C(=O)N(CCN(C)C)C5=O)cc(c23)C1=O | 4.8 | 2.8 | 4.6 | 3.6 | 5 | 40 | 3.6 | Activity [10]: 124%
CCOC(=O)CCC(=O)Nc1cc2c3c(cccc3c1)C(=O)N(CCN(C)C)C2=O | > 10 | > 10 | > 10 | > 10 | > 10 | > 80 | > 10 | Activity [11]: 156%
CN(C)CCN1C(=O)c2cccc3cc([N+](=O)[O-])cc(c23)C1=O [MITONAFIDE] |  | 0.4 | 2.6 | 1.3 | 3.7 | 40 | 2.4 | Activity [10]: 193%
CN(C)CCN1C(=O)c2cccc3cc(NC(=O)C(F)(F)F)cc(c23)C1=O | 9.6 | 4.5 | > 10 | 8.1 | 8.7 | 40 | 9.5 | Activity [9]: 124%
COc1cc(/C=N\c2cc3c4c(cccc4c2)C(=O)N(CCN(C)C)C3=O)cc(OC)c1OC | > 10 | 5 | > 10 | 6.4 | > 10 | > 80 | 6.7 | Activity [11]: 107%
CN(C)CCN1C(=O)c2cccc3cc(NCc4ccc5c(c4)OCO5)cc(c23)C1=O |  |  |  |  |  | > 80 |  | IC50 ([3]; lovo): 4.8 µM; Activity [9]: 140%; IC50 ([4]; hct-15): 8.2 µM; IC50 ([5]; u-373mg atcc): > 10 µM; IC50 ([6]; hs 683): 9.8 µM; IC50 ([8]; a549): 8.5 µM
CN(C)CCN1C(=O)c2cccc3cc(/N=C\c4cc(O)ccc4O)cc(c23)C1=O |  |  |  |  |  |  |  | UC50 [12]: 13 µM; Activity [13]: Active; Activity [14]: Active; Activity [15]: Active
COC(=O)Nc1cc2c3c(cccc3c1)C(=O)N(CCN(C)C)C2=O | > 10 | 4.1 | 7.2 | 4.2 | 3.3 | 40 | 5.9 | Activity [9]: 133%
CN(C)CCN1C(=O)c2cccc3cc(N)cc(c23)C1=O.Cl |  | 3.5 | 8.8 | 4.5 | 4.7 |  | 4.8 | IC50 ([1]; mcf7): 9 µM; Activity [2]: 120%
CN(C)CCN1C(=O)c2cccc3cc(NCc4ccc5c(c4)OCO5)cc(c23)C1=O.Cl | > 10 | 3.7 | 4.5 |  |  | > 80 | > 10 | Activity [11]: 207%; IC50 ([5]; u-373mg atcc): 4 µM; IC50 ([6]; hs 683): 4.5 µM
CN(C)CCN1C(=O)c2cccc3cc(NCc4cc5c(cc4[N+](=O)[O-])OCO5)cc(c23)C1=O.Cl | > 10 | 5 | 8 | > 10 | 7.6 | > 80 | > 10 | Activity [11]: 150%
CCOC(=O)c1ccc(NC(=O)Nc2cc3c4c(cccc4c2)C(=O)N(CCN(C)C)C3=O)cc1 | 3.1 | 1.5 | 7.4 | 2.1 | 2.1 | > 80 | 1.6 | Activity [11]: 187%
CN(C)CCN1C(=O)c2cccc3cc(NC(=O)CCCCl)cc(c23)C1=O | > 10 | 10 | > 10 | > 10 | > 10 | > 80 | > 10 | Activity [11]: 164%
